The values below come from ChEMBL document CHEMBL1154690, “Identification of novel, selective, and stable inhibitors of class II histone deacetylases. Validation studies of the inhibition of the enzymatic activity of HDAC4 by small molecules as a novel approach for cancer therapy” (J Med Chem, 2009).

A short description of series [1]: Inhibition of constitutively active mutant HDAC4 (653-1084) from Escherichia coli. Summed up:
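Bacterially expressed HDAC4 carrying an H-to-Y active-site mutation, giving a constitutively active mutant enzyme, was used in the enzymatic inhibition assay.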

In series [2] the target is T1, Protein deacetylase HDAC6 (Homo sapiens, UniProt Q9UBN7).
T1 sequence (Q9UBN7 whole entry): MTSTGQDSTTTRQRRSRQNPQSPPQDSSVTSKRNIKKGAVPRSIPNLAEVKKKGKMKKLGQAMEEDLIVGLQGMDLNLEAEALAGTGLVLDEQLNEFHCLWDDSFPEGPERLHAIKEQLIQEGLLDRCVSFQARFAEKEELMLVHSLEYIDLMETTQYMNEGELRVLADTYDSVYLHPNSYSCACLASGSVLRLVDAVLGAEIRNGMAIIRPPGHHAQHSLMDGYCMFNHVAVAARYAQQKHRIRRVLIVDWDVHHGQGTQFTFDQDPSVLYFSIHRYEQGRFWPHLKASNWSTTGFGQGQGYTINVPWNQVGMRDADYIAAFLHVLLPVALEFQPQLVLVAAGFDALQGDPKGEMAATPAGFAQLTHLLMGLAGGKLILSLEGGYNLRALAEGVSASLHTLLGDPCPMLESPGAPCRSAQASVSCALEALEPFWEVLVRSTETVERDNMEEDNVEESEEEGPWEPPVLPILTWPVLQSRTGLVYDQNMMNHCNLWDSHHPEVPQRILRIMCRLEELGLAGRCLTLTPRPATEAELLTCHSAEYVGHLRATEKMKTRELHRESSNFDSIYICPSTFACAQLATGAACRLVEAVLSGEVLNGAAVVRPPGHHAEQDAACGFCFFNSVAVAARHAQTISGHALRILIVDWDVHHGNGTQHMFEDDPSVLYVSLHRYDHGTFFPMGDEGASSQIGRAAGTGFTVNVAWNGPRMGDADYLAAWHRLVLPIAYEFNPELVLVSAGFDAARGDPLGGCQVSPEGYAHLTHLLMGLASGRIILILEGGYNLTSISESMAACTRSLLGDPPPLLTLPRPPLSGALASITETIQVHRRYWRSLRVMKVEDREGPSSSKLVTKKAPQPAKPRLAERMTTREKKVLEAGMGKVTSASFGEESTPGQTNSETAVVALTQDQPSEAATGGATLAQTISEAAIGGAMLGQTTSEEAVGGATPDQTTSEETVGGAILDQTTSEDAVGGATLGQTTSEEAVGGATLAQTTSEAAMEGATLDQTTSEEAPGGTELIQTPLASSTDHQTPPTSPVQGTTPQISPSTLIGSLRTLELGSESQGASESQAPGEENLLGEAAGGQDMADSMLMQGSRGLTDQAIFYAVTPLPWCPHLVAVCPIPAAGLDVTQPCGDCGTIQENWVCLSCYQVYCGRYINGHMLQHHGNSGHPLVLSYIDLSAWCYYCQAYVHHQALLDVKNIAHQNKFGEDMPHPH
As to the kind of experiment: Inhibition of HDAC6.

Series [3] in a line: Inhibition of wild type HDAC4 (653-1084) from Escherichia coli. The procedure, abridged:
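Wild-type HDAC4 expressed in bacteria was assayed with an unnatural trifluoroacetyl-lysine substrate to boost its enzymatic efficiency.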

Series [4] addresses T2, Histone deacetylase 1 (Homo sapiens, UniProt Q13547). As to the kind of experiment: Inhibition of HDAC1.
Series [5] is described as follows: Metabolic stability in human HCT116 cells assessed as half life by LC-MS/MS analysis. The series is classed as ADME, cell-based, HCT-116.
Series [6] can be described thus: Metabolic stability in S9 fraction of human HACT116 cells assessed as half life by LC-MS/MS analysis. The series is classed as ADME, subcellular. The note with it: S9 fraction of HACT116 (HCT116) cells.
The next series has as its system HCT-116. Briefly: Antiproliferative activity against human HCT116 cells after 72 hrs. The series is classed as functional, cell-based. Conditions: HCT-116, 72 h. The procedure, abridged:
(§1)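 HCT116 cells were exposed to inhibitor for 72 h in the proliferation assay, or for 24 h for the histone H3 and α-tubulin deacetylation read-outs. Medium was replaced with fresh inhibitor every 12 h throughout. EC50 was taken as the mean of two independent determinations.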

In series [7] the target is T2, Histone deacetylase 1. As to the kind of experiment: Inhibition of HDAC1 in human HCT116 cells assessed as inhibition of histone-H3 deacetylation after 24 hrs. Type of series: cell-based, HCT-116. Summed up:
as §1

For series [8], the target named is T1, Protein deacetylase HDAC6. Briefly: Inhibition of HDAC6 in human HCT116 cells assessed as alpha-tubulin hyperacetylation after 24 hrs. The series is classed as cell-based, HCT-116. Summed up:
as §1

The nature of series [9]: Selectivity ratio of IC50 for Escherichia coli HDAC4 WT (653-1084) to IC50 for HDAC1.

Some results are limits rather than exact numbers.

T2 sequence (Q13547 whole entry): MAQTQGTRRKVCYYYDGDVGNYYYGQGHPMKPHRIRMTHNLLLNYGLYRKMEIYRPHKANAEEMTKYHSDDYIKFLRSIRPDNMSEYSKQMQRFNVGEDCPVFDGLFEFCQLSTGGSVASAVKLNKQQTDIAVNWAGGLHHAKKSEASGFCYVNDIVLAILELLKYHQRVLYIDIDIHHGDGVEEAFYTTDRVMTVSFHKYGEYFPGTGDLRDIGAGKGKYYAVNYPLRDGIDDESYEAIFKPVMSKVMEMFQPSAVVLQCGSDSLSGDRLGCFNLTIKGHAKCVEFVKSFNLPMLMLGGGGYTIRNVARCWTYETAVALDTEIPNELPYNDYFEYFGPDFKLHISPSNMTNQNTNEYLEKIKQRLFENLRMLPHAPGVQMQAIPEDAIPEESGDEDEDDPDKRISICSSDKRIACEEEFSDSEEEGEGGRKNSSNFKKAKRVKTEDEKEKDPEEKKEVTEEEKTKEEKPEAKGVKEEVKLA

One may read the IC50 as the concentration that gives 50% inhibition. Regarding `COc1ccccc1-c1ccc(C(=O)C(F)(F)F)s1`, the IC50 is 3500 nM in series [1], 6300 nM in series [2], > 10000 nM in series [3] and > 10 µM against Histone deacetylase 1 [4].

For `O=C(c1ccc(-c2ccc3c(c2)OCCO3)s1)C(F)(F)F`, the half-maximal inhibitory concentration (IC50) was 1400 nM in [1], 37 nM in series [2], > 10000 nM in series [3] and > 10 µM against Histone deacetylase 1 [4].

As to `CCCS(=O)(=O)Cc1noc(-c2ccc(C(=O)C(F)(F)F)s2)n1`, the results for the IC50 in series [1] and in series [3] were 520 nM and 30 nM, respectively.

With `O=C(c1ccc(-c2ccc3[nH]ccc3c2)s1)C(F)(F)F`, the IC50 in series [1] is 6200 nM; in series [2] it was > 5000 nM; in [3] it was > 10000 nM; at Histone deacetylase 1 [4] it was > 10 µM.

`O=C(c1cc(-c2ccccc2)cs1)C(F)(F)F`: the IC50 is > 10000 nM in series [1], 1900 nM in series [2], 3200 nM in series [3] and > 10 µM against Histone deacetylase 1 [4].

Regarding `O=C(c1ccc(-c2ccccn2)s1)C(F)(F)F`, the IC50 is > 1000 nM in series [1], > 1000 nM in [2], 540 nM in series [3] and > 1 µM at Histone deacetylase 1 [4].

Broadly, the half-life is the time needed for the level to fall by half in the phase considered. For the molecule `O=C(c1ccc(-c2nc(CS(=O)(=O)c3cccs3)no2)s1)C(F)(F)F`, the half-life was 360 min in [5] and 52 min in [6]. For the same molecule, the IC50 in [1] came to 1000 nM; in series [3], 35 nM.

Turning to `COc1cccc(-c2ccc(C(=O)C(F)(F)F)s2)c1`, the IC50 in [1] was > 5000 nM; in series [2], 3100 nM; in [3], 3800 nM; on Histone deacetylase 1 [4], > 10 µM.

Consider `COc1ccc(-c2ccc(C(=O)C(F)(F)F)s2)cc1`, for which the IC50 is > 1000 nM in series [1], > 1000 nM in [2], 110 nM in [3] and > 1 µM at Histone deacetylase 1 [4].

For the molecule `O=C(c1ccc(-c2nc(CS(=O)(=O)Cc3ccc(F)cc3)no2)s1)C(F)(F)F`, the values for the IC50 in series [1] and in series [3] were 680 nM and 60 nM, respectively. Besides, in [6], the half-life was > 120 min.

For `O=C(O)c1ccc(-c2ccc(C(=O)C(F)(F)F)s2)cc1`, the IC50 in [1] was 60 nM; in series [2], 27 nM; in series [3], 74 nM; at Histone deacetylase 1 [4], 2.5 µM.

One may read the EC50 as the concentration needed to bring the measured effect to its halfway point. Consider `O=C(O)c1cccc(-c2ccc(C(=O)C(F)(F)F)s2)c1`, for which the half-life in series [5] is 660 min. Further, the values for the EC50 (with HCT-116; at Histone deacetylase 1 [7]; in [8]) were > 50 µM, > 50 µM and 1000 nM, respectively. Moreover, the IC50 in [1] was found to be 96 nM; in [2], 70 nM; in [3], 310 nM; against Histone deacetylase 1 [4] it was 12.8 µM.

Regarding `CN(Cc1ccc2nccnc2c1)C(=O)c1ccc(C(=O)C(F)(F)F)s1`, the IC50 was 87 nM in series [1] and 98 nM in series [3]. Further, the half-life in [6] stood at 15 min.

On to `O=C(c1ccc(-c2ccccc2)s1)C(F)(F)F`, for which the IC50 is 2800 nM in series [1], 170 nM in series [2], 2800 nM in series [3] and > 20 µM on Histone deacetylase 1 [4].

In the case of `O=C(c1cnc(-c2ccccc2)s1)C(F)(F)F`, in series [9], the Ratio IC50 is 25. The IC50 in series [1] is 190 nM; in [2], 210 nM; in [3], 130 nM; against Histone deacetylase 1 [4], 3.7 µM. Moreover, the half-life in series [6] is 15 min.

`CS(=O)(=O)Cc1noc(-c2ccc(C(=O)C(F)(F)F)s2)n1`: the Ratio IC50 in series [9] is > 100. For the same molecule, the EC50 in the series with HCT-116 came out at 12.8 µM; at Histone deacetylase 1 [7], 9 µM; in series [8] it was 640 nM. The IC50 in series [1] amounted to 780 nM; in [2] it was 230 nM; in series [3], 24 nM; at Histone deacetylase 1 [4] it was 2.7 µM. For the same molecule, the half-life in series [6] is > 120 min.

For `O=C(c1ccc(-c2ccc3nccnc3c2)s1)C(F)(F)F`, the IC50 in [1] is 54 nM; in series [2], 15 nM; in [3] it was 160 nM; on Histone deacetylase 1 [4], 0.91 µM. The half-life in series [6] was determined as 10 min.

For `CC(=O)c1ccc(-c2ccc(C(=O)C(F)(F)F)s2)cc1`, the IC50 was 12 nM in [1], 29 nM in [2], 72 nM in [3] and > 10 µM against Histone deacetylase 1 [4]. In addition, in series [6], the half-life was > 120 min.

For `N#Cc1ccc(-c2ccc(C(=O)C(F)(F)F)s2)cc1`, the half-life in [5] is 480 min; in series [6], > 120 min. For the same molecule, the IC50 in [1] stood at 14 nM; in [2] it was 41 nM; in series [3] it was 160 nM; against Histone deacetylase 1 [4], 2.7 µM.
